Laboratory results taken from ChEMBL document CHEMBL4513216, “Probing the Open Global Health Chemical Diversity Library for Multistage-Active Starting Points for Next-Generation Antimalarials” (ACS Infect Dis, 2020).

assay: Toxicity liver stage against HepG2, at 10uM; assay type: cell-based; parameters: test concentration 10 uM, cell line HepG2-A16-CD81EGFP; conditions: human, HepG2-A16-CD81EGFP cells; read-out: INHIBITION
Summary of the method: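 Uninfected HepG2-A16-CD81EGFP cells, 3 × 10^3 per well, 1536-well, plated on prespotted compound at 10 μM final, parasite-free screening media added to match infected plates; puromycin 10 μM positive, DMSO 0.5% negative; run in parallel with 48 h PbLuc assay at 37 °C, 5% CO2; viability by CellTiter-Glo luminescence, normalized to controls.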

Point of comparison: `CC(C)(C)c1nnc(CN2CCN(CC(O)c3ccccc3)CC2)o1` (stereo not given), cytotoxicity at 10 µM -12.8%. Against it:
- CC(C)NC(=O)NC[C@H]1OC[C@@H](NCc2ccccc2F)[C@@H]1O — higher, -1.31%
- COc1cccc(CN2CC(O)CN(C(=O)C(C)(C)C)CC2=O)c1OC (stereo not given) — lower, -57.6%
- O=C1NCCCc2c1oc1ccc(O)c(CN3CCOCC3)c21 — higher, 13.3%
- O=C(Cn1ccc2cc(Br)ccc21)NC[C@@H]1CCCN2CCCC[C@H]12 — higher, 14.5%
- CC1=Nc2c(c(=O)[nH]n2C(C)C)C(c2ccc3nccnc3c2)S1 (stereo not given) — higher, 7.29%
- CC(C)n1ncc2c1NC(=O)CC21C(=O)Nc2c(Br)cc(Cl)cc21 (stereo not given) — higher, 5.99%
- O=C(CCNC(=O)c1cnccn1)Nc1ncc[nH]1 — lower, -44.7%
- O=c1ccc(-n2ccnc2)nn1CCNS(=O)(=O)c1ccc(Br)cc1 — higher, -7.21%
- CS(=O)(=O)N1CCc2c(nnn2CC2CC2)C1COCC1CC1 (stereo not given) — higher, -3.15%
- Cc1ccc(N2CCC3(CCN(Cc4csc(C)n4)CC3)CC2)nn1 — higher, 9.43%
- Cc1ccc(N2CC3(CCN(c4nccs4)C3)C2)nn1 — higher, -5.85%
- Cc1nnc(SCC(=O)NCc2ccc3c(c2)CCC(=O)N3)n1C — higher, 9.73%
- Cc1cc(NC(=O)CCn2nc(C)c3ccccc32)n(C(C)C)n1 — higher, 4.95%
- CS(=O)(=O)Nc1ccn(Cc2ccc(Cl)cc2)n1 — higher, 6.44%
- CC(=O)Nc1ccc(CCC2(NC(=O)C3CC3)CCCCC2)cn1 — higher, 13.4%
- CCN1CCCC(O)(c2nc(C)c(CCOc3ccc(F)cc3)s2)CC1 (stereo not given) — lower, -22.4%
- Cc1cccc(CN2CCOC(C)(C(=O)N3CCOCC3)C2)n1 (stereo not given) — higher, -9.19%
- COc1ccc(Oc2nccnc2C2CCN(C(C)=O)CC2)cc1 — higher, -12.4%
- COCCN(C(=O)c1ccccn1)c1nc2c(s1)CCc1c-2cnn1C — lower, -13.8%
- Cc1cc(-c2ccccc2C(=O)O)nc(C2CCCCN2C)n1 (stereo not given) — higher, -0.168%
- O=C(O)C1(Cc2cccc(-c3ccc(F)c(F)c3)c2)CCOCC1 — higher, -2.5%
- Fc1ccc(CN2CCCC(c3nnc(-c4cnccn4)o3)C2)cc1F (stereo not given) — higher, -8.03%
- COc1ccc2c(c1)CC(NCc1cccc(NC(C)=O)c1)CC2 (stereo not given) — lower, -39.2%
- COCCNC(=O)CN(C)C(C)c1nc(C)no1 (stereo not given) — higher, 0.668%
- COCCn1nc(C(=O)N2CCN(C)CC2C)ccc1=O (stereo not given) — higher, -0.451%
- O=c1oc(-c2ccc(F)cc2)nn1CC1CCCCO1 (stereo not given) — higher, 2.35%
- Cc1ccc(CNS(=O)(=O)CCCC#N)cc1F — higher, -9.48%
- COc1ccc(C2CCN(S(=O)(=O)CCCC#N)CC2)cc1 — higher, 7.13%
- CC(C)c1csc(C2CCCN(C(=O)c3ccc[nH]3)C2)n1 (stereo not given) — lower, -48.6%
- Cc1cnn(C2CN(CCOc3ccccc3C#N)C2)c1 — higher, -8.88%
- O=C(C1CCCCN1Cc1nccn1CC(F)(F)F)N1CCCC1 (stereo not given) — higher, 14.2%
- Cc1ncc(C(=O)OCC2CCN(c3ccccc3)C2)s1 (stereo not given) — lower, -16%
- CCC(CC)C(=O)NCC1(NC(C)c2ccccc2)CCOCC1 (stereo not given) — higher, 14.7%
- CCC(NC(=O)NCC(=O)Nc1ccc(F)cc1)c1ccncc1 (stereo not given) — higher, -10.9%
- Fc1ccc(OCC2CCCO2)c(NCc2cn3cccnc3n2)c1 (stereo not given) — higher, -6.31%
- Cc1ccn(-c2ccccc2NCc2scnc2C)n1 — higher, 7.28%
- COc1cccc2c1OCC(NC(=O)NCCc1ccccn1)C2 (stereo not given) — higher, 5.69%
- N#Cc1ccc(C(=O)NS(=O)(=O)c2ccc(F)c(F)c2)cc1 — higher, -4.11%
- Cc1ncc2c(n1)CN(C(C(N)=O)c1ccc(F)cc1)CC2 (stereo not given) — higher, -1.01%
- CCCc1nnc(NC(=O)N2CCCC2c2ccncc2)s1 (stereo not given) — higher, 5.36%
- COC(=O)C(C)N1CCCc2cc(OC)ccc2C1 (stereo not given) — higher, 11%
- CC(=O)N(Cc1c(F)cccc1F)C1CCCC1 — higher, -3.63%
- NC(=O)c1cccc(CCNC(=O)N2CCCC2)c1 — higher, -3.88%
- CN(Cc1ccc([S+](C)[O-])cc1)c1cncc(Br)c1 (stereo not given) — higher, 11.7%
- CN1CCN(C(=O)c2ccc3c(c2)[nH]c(=O)n3C2CCCC2)CC1 — lower, -42.2%
- CN(CC1CCN(CCO)CC1)CC(O)c1ccc(F)cc1F (stereo not given) — lower, -59.3%
- Cc1ccc2c(c1)OC(C)CN2C(=O)Cc1ccc(C)nc1 (stereo not given) — lower, -44.2%
- CCOCc1ccccc1NC(=O)NC1CCN(C2CCCC2)C1 (stereo not given) — higher, 9.42%
- CC(C)NC(=O)c1nnn(-c2cccc(C(F)(F)F)c2)c1C1CC1 — lower, -19%
- CS(=O)(=O)N1CCC(c2nc3ccc(-c4cccc(F)c4)cn3n2)CC1 — higher, 22.6%
- CN1Cc2ccccc2CC2(CCN(C(=O)[C@H]3CCCO3)CC2)C1=O — lower, -113%
- CC(=O)N1CCC(c2nnc3ccc(C(=O)NCCN(C)C)cn23)C1 (stereo not given) — lower, -104%
- O=C(COc1ccc(F)cc1)N1CCO[C@H]2[C@@H](OCC3CC3)CC[C@@H]21 — lower, -101%
- Cc1noc([C@H]2C[C@H]3CN(C(=O)C4CCOCC4)CC[C@@H]3O2)n1 — lower, -72.6%
- COCCNc1cc(-c2cccc(C(=O)O)c2C)c2cc[nH]c2n1 — higher, -3.85%
- CN(C)Cc1csc(-c2nccn2CCc2cccnc2)c1 — lower, -51.2%
- CCc1ncc(C(=O)N(C)CCc2nc3cc(OC)ccc3[nH]2)cn1 — lower, -47.4%
- COC(=O)NCC(=O)N1CCCn2nc(CN3CC[C@H](F)C3)cc2C1 — higher, 13%
- CNc1ccnc(N2CC[C@@](O)(C3CCOCC3)[C@H](C)C2)n1 — higher, 8.64%
- Cc1nn(CC(=O)NCc2cc3n(n2)CCCN(CC(C)C)C3)cc1Cl — higher, 1.95%
- CCc1nnc(CN(C)c2nccc(CCC(F)(F)F)n2)o1 — higher, 7.4%
- N[C@@H]1CCN(Cc2cccc(N3CCOCC3)c2)C[C@H]1O — higher, 11.8%
- CCCc1nnc2sc(CC3CN(Cc4ccccc4)CCO3)nn12 (stereo not given) — higher, 5.3%
- CC1CCCN1Cc1cccc(C(=O)Nc2ccc3c(c2)CCC3=O)c1 (stereo not given) — lower, -30.9%
- COc1nc2ccn(CCc3cc(O)nc(C)n3)c(=O)c2cc1C#N — higher, 10.9%
- CCSCCn1cc(-c2ncc[nH]2)nn1 — lower, -41.4%
- O=C(C1CCCO1)N1CCc2onc(-c3ccc(Cl)cc3)c2C1 (stereo not given) — lower, -65.8%
- N[C@H]1CN(S(=O)(=O)c2ccccc2)C[C@@H]1C1CC1 — lower, -14.3%
- CC(C)Cc1cc(C(=O)NC(C)(C)CN2CCCCCC2)on1 — higher, -4.75%
- CN(C)CCCN(C)c1nccc(N2CCN[C@H]3CS(=O)(=O)C[C@H]32)n1 — higher, -0.0813%
- Cn1ccnc1CN1CCC(CNS(=O)(=O)c2cccnc2)C1 (stereo not given) — higher, 6.03%
- Cc1cccc(-n2ncc3c2CCCC3NCC(C)(C)CO)c1C (stereo not given) — higher, -1.19%
- CC(=O)Nn1ccc2c(nnc3c(-c4ccc(F)cc4)cnn32)c1=O — higher, 1.36%
- CC(=O)Nn1ccc2c(nnc3c(-c4ccccc4)cnn32)c1=O — higher, 3.06%
- COc1cc(CN(C)C(C)c2ccccn2)cc2c1OCO2 (stereo not given) — higher, 8.97%
- COCCC1(C(=O)O)CCCN(Cc2cc3c(cc2Cl)OCO3)C1 (stereo not given) — higher, -5.41%
- Cc1ccccc1CSc1nc(N)cc(N2C[C@H](O)[C@@H](N(C)C)C2)n1 — higher, 17.3%
- O=C(Cc1ccsc1)N1CCCC(c2n[nH]c3nccnc23)C1 (stereo not given) — higher, 1.98%
- Cc1cc2c(=O)n3c(nc2s1)CCN(Cc1ccncc1)CC3 — higher, 10.9%
- CCc1nc(C2CCCN2C(=O)c2cc[nH]n2)no1 (stereo not given) — lower, -15.6%
- Cc1cnn(CC(C)NCc2ccc(OCC(N)=O)cc2)c1 (stereo not given) — higher, -11.7%
- Cc1ccccc1NC(=O)N1CCN(Cc2noc(C3CC3)n2)CC1 — lower, -17%
- CC(NC(=O)NCCCN(C)S(C)(=O)=O)c1ccc(F)cc1 (stereo not given) — lower, -21.9%
- COc1c(CNC2CCc3cc(Cl)ccc32)c(C)nn1C (stereo not given) — higher, 5.64%
- CCCc1nc(CNCC2CCCN2c2cccnn2)no1 (stereo not given) — higher, -9.52%
- CS(=O)(=O)NC1CCN(C(=O)NCc2cccnc2)CC1 — higher, 0.796%
- CN(Cc1cnn(-c2ccccc2)n1)CC1CCCN1c1cccnn1 (stereo not given) — higher, -6.56%
- COc1ccc(S(=O)(=O)NCc2cccnc2N(C)C)cc1F — higher, 5.8%
- CCN(CCNC(=O)c1ccccc1OCCOC)C1CC1 — higher, 11.7%
- Cc1ncc(CNCCO)c2cc(C(=O)c3ccc(Br)cc3)oc12 — higher, 15.2%
- CN1C(=O)CCC12CCCN(Cc1nccs1)C2 (stereo not given) — lower, -68.8%
- CN(Cc1ccco1)C[C@H]1OC[C@@H]2CN(c3ncc(F)cn3)CC[C@@H]21 — higher, 21.9%
- CC1CCN(C(=O)CN2CC(c3nc(C4CC4)no3)C2)CC1 — higher, -6.6%
- CC1CCN(C(=O)[C@@H]2C[C@H]3OCC[C@H]3N(Cc3ccoc3)C2)CC1 — lower, -72.5%
- c1cnc(-c2noc(C3CN(Cc4ccc5c(c4)CCO5)C3)n2)cn1 — higher, 1.35%
- Cc1cccc(N2CCOCC3(C2)CN(c2ccccc2)C(=O)CO3)n1 (stereo not given) — higher, -4.53%
- COCc1nn(C(C)C)c2c1CCN(Cc1ccc(C)o1)C2 — higher, 2.32%
- c1cnc(N2C[C@H]3CCN(Cc4ccncc4)C[C@H]3C2)nc1 — lower, -103%
- CC1c2ncc(Cn3cccn3)n2CCN1Cc1ccccn1 (stereo not given) — lower, -106%
- O=C(CSc1nnc(N2CCNCC2)s1)Nc1ccccc1 — higher, 2.84%
- CNC(=O)COC1COC2(CCN(Cc3ccncc3F)CC2)C1 (stereo not given) — higher, 7.37%
- Cc1cccc(CN2CCC3(CCN(c4cccnc4)C3=O)C2)n1 (stereo not given) — higher, -1.63%
- O=C([C@H]1CCCN1)N1CC2(CCNCC2)c2cc(Cl)ccc21 — higher, 0.286%
- CN(Cc1cn2c(n1)CN(Cc1ccc(F)cc1)CC2)Cc1ccco1 — lower, -77%
- Cc1noc(C)c1C(=O)N1Cc2ncn(C)c2C(COCC2CC2)C1 (stereo not given) — lower, -111%
- CCn1ncc2c1CN(CCc1cccc(Cl)c1)CC2COC (stereo not given) — lower, -98.4%
- COc1ccccc1-c1ccc(C(=O)N2C[C@@H]3CC[C@H]2CN(C)C3)cc1 — lower, -18.2%
- Cc1cccc(CN2C[C@@H]3CC[C@H]2CN(Cc2[nH]cnc2C)C3)n1 — higher, -3.43%
- Cc1cnc(CN(C)C(=O)C23CNCC2CNC3)[nH]1 (stereo not given) — higher, -6.46%
